From ChEMBL document CHEMBL4828708 (Eur J Med Chem, 2021)
pIC50, pKi: −log10 of the molar value. One block for each compound: values may come before it. Calls of active or inactive are those of the source. The calls are words filed in the database; no cut-off is given here.

What was measured:
Adenosine receptor A1 = target: T1, Adenosine receptor A1 (Homo sapiens, UniProt P30542); test: Displacement [3H]DPCPX from human adenosine A1 receptor expressed in CHO cell membrane incubated for 60 mins by microplate beta scintillation counting based radioligand inhibition assay; assay type: cell membranes
T1 sequence (P30542 whole entry): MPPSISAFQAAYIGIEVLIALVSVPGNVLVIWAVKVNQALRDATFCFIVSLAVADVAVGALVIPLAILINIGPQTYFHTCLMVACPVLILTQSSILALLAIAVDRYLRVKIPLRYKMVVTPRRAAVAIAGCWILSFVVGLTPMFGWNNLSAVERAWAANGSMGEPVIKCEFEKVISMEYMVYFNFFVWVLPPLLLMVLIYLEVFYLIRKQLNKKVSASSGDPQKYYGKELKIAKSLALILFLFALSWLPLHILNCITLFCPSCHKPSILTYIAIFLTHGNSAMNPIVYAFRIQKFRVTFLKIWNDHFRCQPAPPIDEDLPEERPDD

[1] = target: T2, Adenosine receptor A3 (Homo sapiens) (UniProt P0DMS8); test: Displacement of [3H]NECA from human adenosine A3 receptor expressed in HEK293 cell membrane at 10 uM incubated for 180 mins by microplate beta scintillation counting based radioligand inhibition assay relative to control
T2 sequence (whole entry): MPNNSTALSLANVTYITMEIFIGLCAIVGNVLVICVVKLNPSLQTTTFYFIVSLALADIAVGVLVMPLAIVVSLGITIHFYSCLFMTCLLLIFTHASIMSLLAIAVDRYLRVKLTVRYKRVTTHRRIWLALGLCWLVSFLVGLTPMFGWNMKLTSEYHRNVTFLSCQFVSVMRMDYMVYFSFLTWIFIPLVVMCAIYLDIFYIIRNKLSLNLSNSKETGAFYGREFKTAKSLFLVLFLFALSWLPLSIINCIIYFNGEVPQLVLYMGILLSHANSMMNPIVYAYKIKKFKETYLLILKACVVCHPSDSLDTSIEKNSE

Adenosine receptor A3 = target: T3, Adenosine receptor A3 (Homo sapiens, UniProt P0DMS8); test: Displacement of [3H]NECA from human adenosine A3 receptor expressed in HeLa cell membrane incubated for 180 mins by microplate beta scintillation counting based radioligand inhibition assay; assay type: cell membranes
T3 sequence (P0DMS8 whole entry): T2 sequence (whole entry)

Blood [2] = test: Inhibition of ADP-stimulated platelet aggregation in human whole blood assessed as decrease in platelet activation measured upto 15 mins by whole blood aggregometry assay; assay type: functional, tissue-based
Summary of the method: (§1)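 Human whole blood was pre-incubated 5 min with compound dissolved in 0.1% DMSO, or with 0.1% DMSO alone. Test concentrations were 10, 30 or 50 μM. Aggregation was triggered with 6.4 μM ADP or 1 μg/mL collagen and monitored for up to 15 min on a five-channel Multiplate analyzer. Read-out was area under the aggregation curve, n = 13 donors, paired Student's t-test.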

Blood [3] = test: Inhibition of thrombus in human whole blood measured after 10 mins by microscopic analysis; assay type: functional, tissue-based
Summary of the method: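 Citrated human blood labelled with anti-CD61-PE, given compound or 0.1% DMSO 5 min beforehand, recalcified with 1 mM CaCl2, then perfused through type I collagen-coated channels at 20 dyn/cm2 for 5 min. Fluorescent thrombus area summed per donor (thrombi >50 μm2). Paired t-test, n = 9.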

[4] = target: T4, Adenosine receptor A2b (Homo sapiens) (UniProt P29275); test: Displacement of [3H]DPCPX from human adenosine A2B receptor expressed in HEK cell membrane at 10 uM incubated for 30 mins by microplate beta scintillation counting based radioligand inhibition assay relative to control; assay type: cell membranes; details: HEK293
T4 sequence (whole entry): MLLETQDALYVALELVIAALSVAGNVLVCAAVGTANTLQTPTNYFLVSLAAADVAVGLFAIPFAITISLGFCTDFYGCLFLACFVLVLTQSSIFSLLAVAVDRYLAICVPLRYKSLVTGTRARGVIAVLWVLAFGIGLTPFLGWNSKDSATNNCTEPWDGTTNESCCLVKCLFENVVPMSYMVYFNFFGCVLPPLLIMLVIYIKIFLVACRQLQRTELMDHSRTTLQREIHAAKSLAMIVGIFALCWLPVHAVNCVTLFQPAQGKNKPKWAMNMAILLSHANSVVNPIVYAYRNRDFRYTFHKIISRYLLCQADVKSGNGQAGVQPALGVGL

Adenosine receptor A2a [5] = target: T5, Adenosine receptor A2a (Homo sapiens, UniProt P29274); test: Displacement of [3H]CGS21680 from human adenosine A2A receptor expressed in HEK293 cell membrane incubated for 30 mins by microplate beta scintillation counting based radioligand inhibition assay
Adenosine receptor A2b = target: T6, Adenosine receptor A2b (Homo sapiens, UniProt P29275); test: Displacement of [3H]DPCPX from human adenosine A2B receptor expressed in HEK cell membrane incubated for 30 mins by microplate beta scintillation counting based radioligand inhibition assay; assay type: cell membranes
T6 sequence (P29275 whole entry): T4 sequence (whole entry)

Adenosine receptor A2a [6] = target: T5, Adenosine receptor A2a; test: Displacement of [3H]ZM241385 from human adenosine A2A receptor expressed in HeLa cells by beta scintillation counting analysis; assay type: cell-based
Blood [7] = test: Inhibition of collagen-stimulated platelet aggregation in human whole blood assessed as decrease in platelet activation measured upto 15 mins by whole blood aggregometry assay; assay type: functional, tissue-based; summary of the method: as §1

T5 sequence (P29274 whole entry): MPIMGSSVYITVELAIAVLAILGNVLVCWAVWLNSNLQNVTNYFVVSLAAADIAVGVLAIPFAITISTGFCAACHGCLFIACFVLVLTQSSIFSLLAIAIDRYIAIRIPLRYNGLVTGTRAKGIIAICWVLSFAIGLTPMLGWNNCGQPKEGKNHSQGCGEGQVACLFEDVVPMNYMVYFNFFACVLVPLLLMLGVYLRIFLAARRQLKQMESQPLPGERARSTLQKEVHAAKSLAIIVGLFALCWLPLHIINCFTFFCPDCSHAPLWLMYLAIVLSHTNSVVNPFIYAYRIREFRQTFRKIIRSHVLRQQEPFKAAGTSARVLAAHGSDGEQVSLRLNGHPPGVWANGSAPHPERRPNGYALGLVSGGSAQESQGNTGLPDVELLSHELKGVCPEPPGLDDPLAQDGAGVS

Compound: OC[C@H]1O[C@@H](n2cnc3c(NCCCCc4ccccc4)ncnc32)[C@H](O)[C@@H]1O
- pKi (Adenosine receptor A1): 6.06

Compound: Nc1ncnc2c1ncn2[C@@H]1O[C@H](CO)[C@@H](O)[C@H]1OCOCCCc1ccccc1
- inhibition [1]: 29%

Compound: OC[C@H]1O[C@@H](n2cnc3c(NCCCc4ccccc4)ncnc32)[C@H](O)[C@@H]1O
- pKi (Adenosine receptor A1): 7.10
- inhibition (Blood [2]): Active
- inhibition (Blood [3]): Active
- pKi (Adenosine receptor A3): 7.26

Compound: OC[C@H]1O[C@@H](n2cnc3c(NCCCc4ccccc4)nc(Cl)nc32)C[C@@H]1O
- inhibition [4]: 1%
- pKi (Adenosine receptor A1): 4.88
- pKi (Adenosine receptor A3): 5.06

Compound: Nc1nc(C#Cc2ccccc2)nc2c1ncn2[C@@H]1O[C@H](CO)[C@@H](O)[C@@H]1O
- pKi (Adenosine receptor A3): 5.91

Compound: Nc1nc(C#Cc2ccccc2)nc2c1ncn2[C@@H]1O[C@H](CO)[C@@H](O)[C@H]1O
- pKi (Adenosine receptor A1): 6.19
- pKi (Adenosine receptor A2a [5]): 5.98
- pKi (Adenosine receptor A3): 7.38

Compound: Nc1ncnc2c1ncn2[C@H]1C[C@H](O)[C@@H](CO)O1
- inhibition [4]: 12%
- inhibition [1]: 5%

Compound: Nc1ncnc2c1nc(C#Cc1ccccc1)n2[C@H]1C[C@H](O)[C@@H](CO)O1
- pKi (Adenosine receptor A2a [5]): 5.70
- pKi (Adenosine receptor A3): 6.06

Compound: CCNC(=O)[C@H]1O[C@@H](n2cnc3c(NCCCc4ccccc4)ncnc32)[C@H](O)[C@@H]1O
- pKi (Adenosine receptor A2b): 5.86
- inhibition (Blood [2]): Active
- pIC50 (Adenosine receptor A2a [6]): 4.84
- pKi (Adenosine receptor A3): 8.35
- inhibition (Blood [7]): Active

Compound: CCNC(=O)[C@H]1O[C@@H](n2cnc3c(NCCCCc4ccccc4)ncnc32)[C@H](O)[C@@H]1O
- pKi (Adenosine receptor A1): 6.10

Second part, the compound after the results:

- inhibition [1]: 44%
Compound: Nc1ncnc2c1nc(CCc1ccccc1)n2[C@H]1C[C@H](O)[C@@H](CO)O1

- pKi (Adenosine receptor A3): 6.07
Compound: Nc1ncnc2c1nc(C#Cc1ccccc1)n2[C@@H]1O[C@H](CO)[C@@H](O)[C@H]1O

- inhibition [1]: 54%
Compound: Nc1nc(CCc2ccccc2)nc2c1ncn2[C@@H]1O[C@H](CO)[C@@H](O)[C@@H]1O

- pKi (Adenosine receptor A1): 5.71
- pKi (Adenosine receptor A3): 5.06
Compound: Nc1nc(CCc2ccccc2)nc2c1ncn2[C@@H]1O[C@H](CO)[C@@H](O)[C@H]1O

- inhibition [1]: 8%
Compound: Nc1ncnc2c1nc(CCc1ccccc1)n2[C@@H]1O[C@H](CO)[C@@H](O)[C@H]1O
